We go through 23 compounds from ChEMBL document CHEMBL3108749, “Discovery of a non-estrogenic irreversible inhibitor of 17β-hydroxysteroid dehydrogenase type 1 from 3-substituted-16β-(m-carbamoylbenzyl)-estradiol derivatives” (J Med Chem, 2014).

Assay [1] concerns the target T1, 17-beta-hydroxysteroid dehydrogenase type 1 (Homo sapiens) (UniProt P14061).
T1 sequence (whole entry): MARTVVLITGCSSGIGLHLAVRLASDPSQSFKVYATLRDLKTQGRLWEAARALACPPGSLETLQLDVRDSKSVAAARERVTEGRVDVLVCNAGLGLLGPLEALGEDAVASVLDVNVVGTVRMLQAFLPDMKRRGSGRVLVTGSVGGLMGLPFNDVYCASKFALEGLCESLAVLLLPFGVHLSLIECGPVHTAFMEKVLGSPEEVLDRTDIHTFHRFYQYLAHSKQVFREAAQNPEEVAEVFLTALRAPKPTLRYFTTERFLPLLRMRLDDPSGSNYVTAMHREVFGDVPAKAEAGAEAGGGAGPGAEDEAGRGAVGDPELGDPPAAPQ
The assay can be described thus: Inhibition of 17-beta HSD1 in human T47D cells assessed as transformation of [14C]E1 to [14C]E2 at 0.1 uM after 24 hrs by thin layer chromatography. Type of assay: cell-based. The method, boiled down: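 T-47D cells (endogenous 17β-HSD1) are seeded at 3000 cells/well in RPMI with insulin (50 ng/mL) and 5% charcoal-stripped FBS. After 24 h, compound (from EtOH stock, 0.1 μM final) is added with [14C]-E1 (60 nM) for 24 h. Steroids are extracted into diethyl ether, separated by silica TLC (toluene/acetone 4:1) and quantified. Mean ± SD of ≥2 independent experiments in triplicate.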

In assay [2] the test system is MCF7. The assay can be described thus: Cytotoxicity against human estrogen-starved estrogen-sensitive MCF7 cells assessed as cell growth at 1 uM after 7 days by MTS assay relative to control. As to conditions: MCF7, 168 h, read-out: Activity. Type of assay: functional. The method, boiled down: (§1)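 MCF-7 (DMEM-F12) or T-47D (RPMI) cells are kept in medium with insulin (50 ng/mL) and 5% dextran-coated charcoal-treated FBS, seeded at 3000 cells/well. After 48 h, medium is replaced with medium containing compound, renewed every two days, and cells grow seven days. Growth is read by CellTiter 96 aqueous (MTS) assay as % proliferation vs basal control (0%). Scored −/+/++/+++ bands.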

Assay [3] has as its system MCF7. The assay can be described thus: Cytotoxicity against human estrogen-starved estrogen-sensitive MCF7 cells assessed as cell growth at 0.1 uM after 7 days by MTS assay relative to control. Type of assay: functional. The conditions noted are these: MCF7, 168 h, read-out: Activity. The method, boiled down: as §1
On the technique in general: Tetrazolium dyes change colour on reduction, which living cells bring about.

In assay [4] the test system is T47D. Nature of the assay: Cytotoxicity against human estrogen-starved estrogen-sensitive T47D cells assessed as cell growth at 0.1 uM after 7 days by MTS assay relative to control. In kind it is functional. The conditions noted are these: 168 h, read-out: Activity. The method, boiled down: as §1
Assay [5] has as its system T47D. The assay can be described thus: Cytotoxicity against human estrogen-starved estrogen-sensitive T47D cells assessed as cell growth at 1 uM after 7 days by MTS assay relative to control. As to conditions: 168 h, read-out: Activity. In kind it is functional. The procedure, abridged:
as §1

Assay [6] has as its target T2, 3-keto-steroid reductase/17-beta-hydroxysteroid dehydrogenase 7 (Homo sapiens) (UniProt P56937).
T2 sequence (whole entry): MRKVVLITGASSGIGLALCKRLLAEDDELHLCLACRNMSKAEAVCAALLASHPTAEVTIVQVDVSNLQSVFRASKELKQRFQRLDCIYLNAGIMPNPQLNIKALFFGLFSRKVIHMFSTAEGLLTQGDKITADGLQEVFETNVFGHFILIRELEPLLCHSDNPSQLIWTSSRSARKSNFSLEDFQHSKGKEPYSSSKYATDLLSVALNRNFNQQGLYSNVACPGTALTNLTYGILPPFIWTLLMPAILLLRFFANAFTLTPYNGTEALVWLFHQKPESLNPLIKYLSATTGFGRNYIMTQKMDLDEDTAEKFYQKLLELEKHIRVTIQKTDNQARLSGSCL
The assay can be described thus: Inhibition of 17-beta HSD7 (unknown origin) transfected in HEK293 cells using [14C]E1 as substrate at 10 uM. Type of assay: cell-based. The method, boiled down:
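Stably transfected HEK-293 cells in stripped-serum MEM with G418 and insulin, seeded 48 h. Then treated with compound in DMSO (<0.5% final) plus 60 nM substrate: [14C]-E2 for 17β-HSD2, [14C]-E1 for 17β-HSD7 and 17β-HSD12. Stopped at 12–25% substrate conversion; ether extraction, TLC, radiolabel quantification; triplicates, at least two experiments.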

SMILES strings stand for the structures.

The term inhibition denotes the percentage by which the read-out fell short of the control. In the case of `C[C@]12CC[C@@H]3c4ccc(C(N)=O)cc4CC[C@H]3[C@@H]1C[C@H](Cc1cccc(C(N)=O)c1)[C@@H]2O`, the inhibition in assay [1] was determined as 2%. In the assay with MCF7 [2], the percent proliferation above basal control at 1 µM was 15%. In addition, in the assay with MCF7 [3], the percent proliferation above basal control at 0.1 µM was determined as 0%.
Taken in the same sequence, the figures for `CCCN(CC)C(=O)c1ccc2c(c1)CC[C@@H]1[C@@H]2CC[C@]2(C)[C@@H](O)[C@@H](Cc3cccc(C(N)=O)c3)C[C@@H]12` were 10%, 0% and 0%.
As for `C[C@]12CC[C@@H]3c4ccc(F)cc4CC[C@H]3[C@@H]1C[C@H](Cc1cccc(C(N)=O)c1)[C@@H]2O`, the inhibition in assay [1] came out at 10%. The percent proliferation above basal control at 1 µM with MCF7 [2] stood at 5%. Moreover, the percent proliferation above basal control at 0.1 µM with MCF7 [3] was 0%.
Taken in the same sequence, the figures for `C[C@]12CC[C@@H]3c4ccc(C(=O)O)cc4CC[C@H]3[C@@H]1C[C@H](Cc1cccc(C(N)=O)c1)[C@@H]2O` were 3%, more than 30% and 5%.
Taken in the same sequence, the figures for `CCCN(CC)Cc1ccc2c(c1)CC[C@@H]1[C@@H]2CC[C@]2(C)[C@@H](O)[C@@H](Cc3cccc(C(N)=O)c3)C[C@@H]12` were 14%, 0% and 0%.
On the same counts, the results for `C[C@]12CC[C@@H]3c4ccc(CCO)cc4CC[C@H]3[C@@H]1C[C@H](Cc1cccc(C(N)=O)c1)[C@@H]2O` are 18%, 5% and 5%.
As to `CN(C)C(=O)c1ccc2c(c1)CC[C@@H]1[C@@H]2CC[C@]2(C)[C@@H](O)[C@@H](Cc3cccc(C(N)=O)c3)C[C@@H]12`, in assay [1], the inhibition was 1%. The percent proliferation above basal control at 1 µM in the assay on MCF7 [2] was found to be 15%. The percent proliferation above basal control at 0.1 µM in the assay on MCF7 [3] worked out at 5%.
Taken in the same sequence, the figures for `CCc1ccc2c(c1)CC[C@@H]1[C@@H]2CC[C@]2(C)[C@@H](O)[C@@H](Cc3cccc(C(N)=O)c3)C[C@@H]12` were 6%, 0% and 0%.
On to `C[C@]12CC[C@@H]3c4ccc(CBr)cc4CC[C@H]3[C@@H]1C[C@H](Cc1cccc(C(N)=O)c1)[C@@H]2O`, for which, in assay [1], the inhibition is 30%. The percent proliferation above basal control at 1 µM in the assay with MCF7 [2] is 0%. Further, the percent proliferation above basal control at 0.1 µM in the assay with MCF7 [3] was found to be 0%.
As to `C[C@]12CC[C@@H]3c4ccc(CCc5ccccc5)cc4CC[C@H]3[C@@H]1C[C@H](Cc1cccc(C(N)=O)c1)[C@@H]2O`, in assay [1], the inhibition worked out at 17%. In addition, the percent proliferation above basal control at 0.1 µM in the assay with T47D [4] is 0%. Also, the % proliferation above basal control (0% = control) at 1 µM in the assay with T47D [5] was 0%.
For `C[C@]12CC[C@@H]3c4ccc(CN)cc4CC[C@H]3[C@@H]1C[C@H](Cc1cccc(C(N)=O)c1)[C@@H]2O`, the inhibition in assay [1] stood at 44%. Moreover, the percent proliferation above basal control at 1 µM with MCF7 [2] was more than 30%. Moreover, the percent proliferation above basal control at 0.1 µM in the assay with MCF7 [3] is more than 30%.
As for `C[C@]12CC[C@@H]3c4ccc(CCI)cc4CC[C@H]3[C@@H]1C[C@H](Cc1cccc(C(N)=O)c1)[C@@H]2O`, the inhibition in assay [1] amounted to 54%. In the assay with T47D [4], the percent proliferation above basal control at 0.1 µM was 0%. For the same compound, the % proliferation above basal control (0% = control) at 1 µM in the assay with T47D [5] is 0%.
In the case of `C[C@]12CC[C@@H]3c4ccc(CCCO)cc4CC[C@H]3[C@@H]1C[C@H](Cc1cccc(C(N)=O)c1)[C@@H]2O`, the inhibition in assay [1] worked out at 20%. Moreover, in the assay with T47D [4], the percent proliferation above basal control at 0.1 µM is 0%. Further, the % proliferation above basal control (0% = control) at 1 µM in the assay with T47D [5] was found to be 5%.
With `C[C@]12CC[C@@H]3c4ccc(N)cc4CC[C@H]3[C@@H]1C[C@H](Cc1cccc(C(N)=O)c1)[C@@H]2O`, in assay [1], the inhibition stood at 31%. Also, in the assay with MCF7 [2], the percent proliferation above basal control at 1 µM stood at 5%. Further, the percent proliferation above basal control at 0.1 µM with MCF7 [3] turned out to be 0%.
For the compound `CN(C)Cc1ccc2c(c1)CC[C@@H]1[C@@H]2CC[C@]2(C)[C@@H](O)[C@@H](Cc3cccc(C(N)=O)c3)C[C@@H]12`, in assay [1], the inhibition turned out to be 19%. Besides, the percent proliferation above basal control at 1 µM in the assay with MCF7 [2] is 0%. Moreover, the percent proliferation above basal control at 0.1 µM in the assay with MCF7 [3] stood at 0%.
For the compound `CNC(=O)Cc1ccc2c(c1)CC[C@@H]1[C@@H]2CC[C@]2(C)[C@@H](O)[C@@H](Cc3cccc(C(N)=O)c3)C[C@@H]12`, the inhibition in assay [1] was found to be 11%. Besides, the percent proliferation above basal control at 1 µM in the assay with MCF7 [2] is 0%. The percent proliferation above basal control at 0.1 µM in the assay with MCF7 [3] turned out to be 0%.
In assay [6], `CCCCCCCN(C)[C@H]1CC[C@H]2C3CC[C@H]4NC(=O)CC[C@]4(C)[C@H]3CC[C@]12C` (stereo partly specified) registered an inhibition of 81%.
Take `C[C@]12CC[C@@H]3c4ccc(CN5CCCC5)cc4CC[C@H]3[C@@H]1C[C@H](Cc1cccc(C(N)=O)c1)[C@@H]2O`: in assay [1], the inhibition amounted to 10%. Further, the percent proliferation above basal control at 1 µM in the assay on MCF7 [2] is 5%. The percent proliferation above basal control at 0.1 µM with MCF7 [3] is 0%.
As for `C[C@]12CC[C@@H]3c4ccc(CO)cc4CC[C@H]3[C@@H]1C[C@H](Cc1cccc(C(N)=O)c1)[C@@H]2O`, in the assay on MCF7 [2], the percent proliferation above basal control at 1 µM was determined as 5%. For the same compound, in the assay on MCF7 [3], the percent proliferation above basal control at 0.1 µM worked out at 0%.
Take `C[C@]12CC[C@@H]3c4ccc(CC(=O)O)cc4CC[C@H]3[C@@H]1C[C@H](Cc1cccc(C(N)=O)c1)[C@@H]2O`: in assay [1], the inhibition came to 7%. Further, the percent proliferation above basal control at 1 µM in the assay with MCF7 [2] came out at 5%. Besides, the percent proliferation above basal control at 0.1 µM in the assay with MCF7 [3] was 0%.
`C[C@]12CC[C@@H]3c4ccc(CCCl)cc4CC[C@H]3[C@@H]1C[C@H](Cc1cccc(C(N)=O)c1)[C@@H]2O`: the inhibition in assay [1] came to 12%. In addition, the percent proliferation above basal control at 0.1 µM in the assay with T47D [4] was 0%. For the same compound, in the assay with T47D [5], the % proliferation above basal control (0% = control) at 1 µM turned out to be 0%.
Consider `C[C@]12CC[C@@H]3c4ccc(B(O)O)cc4CC[C@H]3[C@@H]1C[C@H](Cc1cccc(C(N)=O)c1)[C@@H]2O`, for which, in assay [1], the inhibition worked out at 36%. Besides, the percent proliferation above basal control at 1 µM with MCF7 [2] is more than 30%. For the same compound, in the assay with MCF7 [3], the percent proliferation above basal control at 0.1 µM is more than 30%.
With `C[C@]12CC[C@@H]3c4ccc(C(=O)N5CCCC5)cc4CC[C@H]3[C@@H]1C[C@H](Cc1cccc(C(N)=O)c1)[C@@H]2O`, in assay [1], the inhibition turned out to be 3%. Also, the percent proliferation above basal control at 1 µM in the assay on MCF7 [2] was 0%. Moreover, the percent proliferation above basal control at 0.1 µM in the assay with MCF7 [3] stood at 0%.
